Measurements: paper PMC12669303 (Clinical Drug Investigation, 2025)
Like-named read-outs stand apart in the source and are kept apart here. Marks after values point to notes of the source that are not given here.

Key:
[1] = Multiple once-daily oral dose pharmacokinetics of dotinurad in plasma; assay type: in vivo, human (healthy Chinese adults)
Procedure, shortened: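 In the 4-mg cohort (n=10, screening serum urate ≥ 5.5 mg/dL), a single Day 1 dose was followed by a 3-day washout. The test compound was then given orally once daily on Days 4–10, each morning after a 10-h fast. Plasma sampled 0–72 h after the Day 10 dose was assayed by LC-MS/MS (LOQ 1 ng/mL). Parameters are noncompartmental, with accumulation relative to Day 1. Mean ± SD; tss,max median (min–max).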

[2] = Safety and tolerability: treatment-emergent adverse events; assay type: in vivo, human (healthy Chinese adults)
Procedure, shortened: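 Oral tablets were given fasted to three cohorts: 1 mg single (n=8), 4 mg single then 7-day once-daily (n=10), and 10 mg single (n=8). Safety covered TEAEs, hematology, blood chemistry, urinalysis, vital signs, weight, 12-lead ECG and physical examination. AEs were coded with MedDRA v25.0. The safety set was subjects with ≥ 1 dose and ≥ 1 postdose assessment, reported as n (%).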

[3] = Single oral dose pharmacokinetics of dotinurad in plasma, phase 1 study; assay type: in vivo, human (healthy Chinese adults); details: for Vd/F / half-life / AUC(0-inf) / Cmax / Tmax: human, plasma
Procedure, shortened: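 Healthy nonsmoking Chinese adults (18–45 y, weight ≥ 50 kg) took a single oral tablet dose (1 mg n=8, 4 mg n=10, 10 mg n=8) on Day 1 after a 10-h fast. Plasma was sampled 0–48 h, separated at 2000 g for 10 min at 4 °C, and stored at −80 °C. Samples had solid-phase pretreatment, then LC-MS/MS (LOQ 1 ng/mL). Noncompartmental parameters are mean ± SD, tmax median (min–max).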

serum urate = details: Chinese patients with gout, cited from earlier work
[4] = 4 mg once daily for 7 days, Day 10, N = 10, mean ± SD
[5] = 4 mg once daily for 7 days, Day 10 vs Day 1, N = 10, mean ± SD
[6] = Cohort A, 1 mg single dose, N = 8
[7] = Cohort A, 1 mg single dose, N = 8, determined as drug-related TEAE
[8] = Cohort B, 4 mg single and multiple doses, N = 10
[9] = Cohort C, 10 mg single dose, N = 8

With `O=C(c1cc(Cl)c(O)c(Cl)c1)N1CS(=O)(=O)c2ccccc21` [Dotinurad] the CLss/F [1, 4] was 0.923 ± 0.183 L/h, the “Css,av” value [1, 4] was 186 ± 31.8 ng/mL and the “Css,max” value [1, 4] was 397 ± 69.4 ng/mL. For the same compound, the “Css,min” value [1, 4] was 65.4 ± 22.1 ng/mL, the “tss,max” value ([1]; 4 mg once daily for 7 days, Day 10, N = 10, median (min–max)) was 3.00 (2.00–6.00) h and the “Rac(AUC0–24h) accumulation ratio” value [1, 5] was 1.13 ± 0.121. For the same compound, the “Rac(Cmax) accumulation ratio” value [1, 5] was 1.09 ± 0.185, the AUC ([1]; human, plasma, oral, 4 mg) was 4470 ± 762 ng·h/mL and the Vd/F ([1]; human, plasma, oral, 4 mg) was 13.2 ± 1.64 L. The half-life ([1]; human, plasma, oral, 4 mg) was 10.1 ± 1.72 h, the “mean plasma concentration relative to the corresponding maximum concentration” value ([1]; within 72 h after Day 10 dose, 4 mg once daily for 7 days) was “below 1%” and the “dose dependence of TEAEs” value ([2]; 1, 4 and 10 mg cohorts) was “No dose-dependent TEAEs were observed”. The “Number of subjects with at least one TEAE, any severity” value (from here on “Number of subjects … any severity”) [2, 6] was 2 (25.0) n (%), the “Number of subjects with at least one TEAE, mild” value (shortened to “Number of subjects … mild”) [2, 6] was 2 (25.0) n (%) and the “Number of subjects with at least one TEAE, moderate” value (“Number of subjects … moderate” below) [2, 6] was 0 n (%). For the same compound, the “Number of subjects with at least one TEAE, severe” value (from here on “Number of subjects … severe”) [2, 6] was 0 n (%), the “TEAE: Blood bilirubin increased (mild)” value [2, 6] was 0 n (%) and the “TEAE: Body temperature increased (mild)” value [2, 6] was 0 n (%). For the same compound, the “TEAE: Alanine aminotransferase increased (mild)” value [2, 7] was 1 (12.5)^a n (%), the “TEAE: Blood triglycerides increased (mild)” value [2, 7] was 1 (12.5)^a n (%) and the “Number of subjects … any severity” value [2, 8] was 2 (20.0) n (%). For the same compound, the “Number of subjects … mild” value [2, 8] was 2 (20.0) n (%), the “Number of subjects … moderate” value [2, 8] was 0 n (%) and the “Number of subjects … severe” value [2, 8] was 0 n (%). The “TEAE: Alanine aminotransferase increased (mild)” value [2, 8] was 0 n (%), the “TEAE: Blood bilirubin increased (mild)” value [2, 8] was 1 (10.0) n (%) and the “TEAE: Blood triglycerides increased (mild)” value [2, 8] was 0 n (%). The “TEAE: Body temperature increased (mild)” value [2, 8] was 1 (10.0) n (%), the “Number of subjects … any severity” value [2, 9] was 0 n (%) and the “Number of subjects … mild” value [2, 9] was 0 n (%). For the same compound, the “Number of subjects … moderate” value [2, 9] was 0 n (%), the “Number of subjects … severe” value [2, 9] was 0 n (%) and the “TEAE: Alanine aminotransferase increased (mild)” value [2, 9] was 0 n (%). The “TEAE: Blood bilirubin increased (mild)” value [2, 9] was 0 n (%), the “TEAE: Blood triglycerides increased (mild)” value [2, 9] was 0 n (%) and the “TEAE: Body temperature increased (mild)” value [2, 9] was 0 n (%). For the same compound, the “Number of subjects … any severity” value ([2]; Total, all cohorts, N = 26) was 4 (15.4) n (%), the “Number of subjects … mild” value ([2]; Total, all cohorts, N = 26) was 4 (15.4) n (%) and the “Number of subjects … moderate” value ([2]; Total, all cohorts, N = 26) was 0 n (%). For the same compound, the “Number of subjects … severe” value ([2]; Total, all cohorts, N = 26) was 0 n (%), the “TEAE: Alanine aminotransferase increased (mild)” value ([2]; Total, all cohorts, N = 26) was 1 (3.8) n (%) and the “TEAE: Blood bilirubin increased (mild)” value ([2]; Total, all cohorts, N = 26) was 1 (3.8) n (%). For the same compound, the “TEAE: Blood triglycerides increased (mild)” value ([2]; Total, all cohorts, N = 26) was 1 (3.8) n (%), the “TEAE: Body temperature increased (mild)” value ([2]; Total, all cohorts, N = 26) was 1 (3.8) n (%) and the “severity and outcome of TEAEs” value ([2]; all cohorts) was “All the TEAEs were mild and resolved without any treatment”. For the same compound, the “fatal TEAE, serious TEAE, or TEAE leading to discontinuation of study drug” value ([2]; all cohorts, 1–10 mg) was “No fatal TEAE, serious TEAE, or TEAE leading to discontinuation of study drug was reported”, the “subjects who experienced at least 1 TEAE” value ([2]; all cohorts, 4 of 26 subjects) was 15.4% and the “subjects who experienced at least 1 TEAE” value ([2]; single and multiple doses of 4 mg (Cohort B), 2/10 subjects) was 20.0%. For the same compound, the “subjects who experienced at least 1 TEAE” value ([2]; single dose 1 mg (Cohort A), 2/8 subjects) was 25.0%, the “time at which mean plasma concentration reached maximum” value ([3]; across single oral doses of 1, 4 and 10 mg) was 3.00 to 3.50 h and the CL/F ([3]; across the single-dose range of 1–10 mg) was 0.757 to 0.834 L/h. For the same compound, the Vd/F ([3]; oral) was 11.1 to 11.7 L, the half-life ([3]; oral) was ~10 h and the AUC(0-inf) ([3]; po, 1 mg) was 1360 ± 288 ng·h/mL. It also gave a Cmax ([3]; po, 1 mg) of 104 ± 18.5 ng/mL, a Tmax ([3]; po, 1 mg) of 3.5 h and a Vd/F ([3]; po, 1 mg) of 11.1 ± 2.06 L. For the same compound, the half-life ([3]; po, 1 mg) was 10.1 ± 1.26 h, the AUC(0-inf) ([3]; po, 4 mg) was 4890 ± 683 ng·h/mL and the Cmax ([3]; po, 4 mg) was 365 ± 35.2 ng/mL. The Tmax ([3]; po, 4 mg) was 3 h, the Vd/F ([3]; po, 4 mg) was 11.7 ± 1.12 L and the AUC(0-inf) ([3]; po, 10 mg) was 13600 ± 2480 ng·h/mL. It also gave a Cmax ([3]; po, 10 mg) of 964 ± 101 ng/mL, a Tmax ([3]; po, 10 mg) of 3 h and a Vd/F ([3]; po, 10 mg) of 11.6 ± 1.1 L. For the same compound, the half-life ([3]; po, 10 mg) was 10.9 ± 1.53 h, the CL/F ([3]; single oral dose 1 mg, fasted, Cohort A, N = 8, mean ± SD) was 0.764 ± 0.147 L/h and the CL/F ([3]; single oral dose 4 mg, fasted, Cohort B Day 1, N = 10, mean ± SD) was 0.834 ± 0.130 L/h. For the same compound, the CL/F ([3]; single oral dose 10 mg, fasted, Cohort C, N = 8, mean ± SD) was 0.757 ± 0.134 L/h, the “mean plasma concentration relative to the corresponding maximum concentration” value ([3]; within 48 h after single oral doses of 1 to 10 mg) was “below 10%” and the “reduction of serum urate” value (serum urate; 2 mg, Week 12) was 37.9%. The “reduction of serum urate” value (serum urate; 4 mg, Week 24) was 45.9%.
